Source: ChEMBL document CHEMBL5260830, “Breakthroughs in neuroactive steroid drug discovery” (Bioorg Med Chem Lett, 2018)
Values after ≈ are worked out from the molar mass of the structure shown.

Legend:
[1] = Brain concentration in mouse at 10 mg/kg po measured after 30 mins; assay type: ADME, organism-based; settings: read-out: Ct
Procedure, shortened: (§1)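 Mice were given oral doses of 3, 10 or 30 mg/kg, with a vehicle group. Pentylenetetrazole was used to induce seizures. Percentages of animals with clonic seizure, tonic seizure and death were recorded. Plasma (ng/mL) and brain (ng/g) concentrations were measured in samples collected 30 min after administration.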

[2] = Plasma concentration in mouse at 30 mg/kg, po measured after 30 mins; assay type: ADME, organism-based; procedure, shortened: as §1
[3] = Plasma concentration in mouse at 10 mg/kg, po measured after 30 mins; assay type: ADME, organism-based; procedure, shortened: as §1
Mus musculus [4] = assay: Anticonvulsant activity in PTZ induced mouse assessed as reduction in tonic seizure at 3 mg/kg,po (reference value: 80%); assay type: functional; set-up: scale not given: the % may be the effect or the level left; procedure, shortened: as §1
Mus musculus [5] = assay: Anticonvulsant activity in PTZ induced mouse assessed as animal death at 3 mg/kg,po (reference value: 80%); assay type: functional; procedure, shortened: as §1
Mus musculus [6] = assay: Anticonvulsant activity in PTZ induced mouse assessed as reduction in clonic seizure at 3 mg/kg,po (reference value: 100%); assay type: functional; set-up: scale not given: the % may be the effect or the level left; procedure, shortened: as §1
[7] = Plasma concentration in mouse at 3 mg/kg, po measured after 30 mins; assay type: ADME, organism-based; procedure, shortened: as §1
[8] = Brain concentration in mouse at 30 mg/kg po measured after 30 mins; assay type: ADME, organism-based; settings: read-out: Ct; procedure, shortened: as §1
Mus musculus [9] = assay: Anticonvulsant activity in PTZ induced mouse assessed as reduction in clonic seizure at 10 mg/kg,po (reference value: 100%); assay type: functional; set-up: scale not given: the % may be the effect or the level left; procedure, shortened: as §1
[10] = Brain concentration in mouse at 3 mg/kg po measured after 30 mins; assay type: ADME, organism-based; settings: read-out: Ct; procedure, shortened: as §1
Mus musculus [11] = assay: Anticonvulsant activity in PTZ induced mouse administered orally; assay type: functional; settings: route po
Procedure, shortened: (§2)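 Mice were dosed orally. Anxiolytic activity was tested in the elevated plus maze and reported as minimum effective dose. Anticonvulsant activity was tested against pentylenetetrazole-induced seizures and reported as ED50. Therapeutic indices were given for the anxiolytic and anticonvulsant read-outs against a preliminary mouse safety measure.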

[12] = Solubility of the compound in 45% HPbetaCD; assay type: physicochemical
[13] = Therapeutic index, ratio of AD50 for mouse to MED for anxiolytic activity in mouse assessed as increase in time spent in open arm by elevated plus maze test; assay type: toxicity; settings: read-out: TI; procedure, shortened: as §2
[14] = Therapeutic index, ratio of AD50 for mouse to ED50 for anticonvulsant activity in PTZ induced mouse administered orally; assay type: toxicity; settings: in vivo, route po, read-out: TI; procedure, shortened: as §2
[15] = molecular target: T1, GABA-A receptor; alpha-1/beta-2/gamma-2 (Homo sapiens, UniProt P14867+P18507+P47870); assay: Positive allosteric modulation of human GABAA alpha1beta2gamma2 receptor expressed in Xenopus laevis oocytes by two-microelectrode voltage-clamp assay; assay type: cell-based, Oocyte
T1 sequence (P14867 whole entry): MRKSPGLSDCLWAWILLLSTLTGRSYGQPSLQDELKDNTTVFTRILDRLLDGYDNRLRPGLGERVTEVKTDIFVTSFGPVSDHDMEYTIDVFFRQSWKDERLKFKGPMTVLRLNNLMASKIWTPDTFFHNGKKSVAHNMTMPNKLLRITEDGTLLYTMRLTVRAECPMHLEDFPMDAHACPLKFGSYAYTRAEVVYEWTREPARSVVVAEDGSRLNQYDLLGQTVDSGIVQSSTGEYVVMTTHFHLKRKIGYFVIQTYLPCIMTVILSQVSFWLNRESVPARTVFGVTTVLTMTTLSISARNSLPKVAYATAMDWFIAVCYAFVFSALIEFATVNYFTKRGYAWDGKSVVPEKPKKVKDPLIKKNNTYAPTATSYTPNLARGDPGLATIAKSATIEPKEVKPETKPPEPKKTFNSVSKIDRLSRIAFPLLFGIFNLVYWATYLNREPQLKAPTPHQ
T1 sequence (P47870 whole entry): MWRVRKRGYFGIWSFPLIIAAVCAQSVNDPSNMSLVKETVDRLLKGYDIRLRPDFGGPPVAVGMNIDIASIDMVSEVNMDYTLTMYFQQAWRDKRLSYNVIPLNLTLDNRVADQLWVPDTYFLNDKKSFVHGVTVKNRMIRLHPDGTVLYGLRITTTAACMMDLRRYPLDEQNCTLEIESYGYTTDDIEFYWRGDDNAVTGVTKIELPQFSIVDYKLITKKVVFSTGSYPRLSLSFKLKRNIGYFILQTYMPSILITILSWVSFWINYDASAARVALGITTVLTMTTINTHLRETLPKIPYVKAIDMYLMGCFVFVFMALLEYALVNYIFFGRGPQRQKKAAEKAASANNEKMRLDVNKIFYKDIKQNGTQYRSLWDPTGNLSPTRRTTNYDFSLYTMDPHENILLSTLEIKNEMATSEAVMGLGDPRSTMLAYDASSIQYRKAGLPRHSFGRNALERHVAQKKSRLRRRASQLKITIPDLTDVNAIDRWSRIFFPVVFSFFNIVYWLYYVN
T1 sequence (P18507 whole entry): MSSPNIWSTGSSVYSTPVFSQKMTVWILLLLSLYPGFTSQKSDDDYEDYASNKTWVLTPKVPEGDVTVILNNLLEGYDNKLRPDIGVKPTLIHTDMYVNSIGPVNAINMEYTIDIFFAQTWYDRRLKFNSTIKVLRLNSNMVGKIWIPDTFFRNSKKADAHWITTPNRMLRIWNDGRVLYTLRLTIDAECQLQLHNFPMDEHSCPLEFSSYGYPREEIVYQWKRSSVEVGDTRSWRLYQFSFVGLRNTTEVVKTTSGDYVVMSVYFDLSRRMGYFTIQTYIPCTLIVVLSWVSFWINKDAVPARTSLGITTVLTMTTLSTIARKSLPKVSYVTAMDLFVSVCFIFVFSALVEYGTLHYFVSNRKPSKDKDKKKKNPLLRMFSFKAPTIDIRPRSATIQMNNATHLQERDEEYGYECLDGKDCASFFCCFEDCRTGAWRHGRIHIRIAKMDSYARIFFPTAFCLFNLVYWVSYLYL
Procedure, shortened: (§3)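 PAM activity measured as EC50 in Xenopus oocytes expressing α1β2γ2L or α2β1γ2L GABAA receptors.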

Mus musculus [16] = species: Mus musculus; assay: Anxiolytic activity in mouse assessed as increase in time spent in open arm by elevated plus maze test; assay type: functional; settings: read-out: MED; procedure, shortened: as §2
[17] = Oral availability in rat 3 mg/kg, po; assay type: ADME, organism-based; settings: in vivo
Procedure, shortened: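 Rat oral bioavailability from dosing at 3 mg/kg p.o. and 1 mg/kg i.v.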

[18] = molecular target: T2, Gamma-aminobutyric acid receptor subunit alpha-2/beta-1/gamma-2 (Homo sapiens, UniProt P18505+P18507+P47869); assay: Positive allosteric modulation of human GABAA alpha2beta1gamma2 receptor expressed in Xenopus laevis oocytes by two-microelectrode voltage-clamp assay; assay type: cell-based, Oocyte; procedure, shortened: as §3
T2 sequence (P18507 whole entry): T1 sequence (P18507 whole entry)
T2 sequence (P18505 whole entry): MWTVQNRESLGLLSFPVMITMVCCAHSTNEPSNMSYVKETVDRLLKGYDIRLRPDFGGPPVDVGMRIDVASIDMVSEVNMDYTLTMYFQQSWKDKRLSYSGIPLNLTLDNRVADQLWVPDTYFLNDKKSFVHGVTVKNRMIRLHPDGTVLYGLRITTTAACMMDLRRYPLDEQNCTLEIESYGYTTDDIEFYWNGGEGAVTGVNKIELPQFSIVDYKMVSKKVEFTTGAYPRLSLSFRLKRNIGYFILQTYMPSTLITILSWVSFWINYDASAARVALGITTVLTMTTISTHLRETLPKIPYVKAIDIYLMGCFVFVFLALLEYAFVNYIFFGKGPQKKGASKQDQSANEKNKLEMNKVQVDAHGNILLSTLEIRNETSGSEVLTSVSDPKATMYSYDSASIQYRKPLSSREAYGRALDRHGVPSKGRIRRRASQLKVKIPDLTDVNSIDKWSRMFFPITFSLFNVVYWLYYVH
T2 sequence (P47869 whole entry): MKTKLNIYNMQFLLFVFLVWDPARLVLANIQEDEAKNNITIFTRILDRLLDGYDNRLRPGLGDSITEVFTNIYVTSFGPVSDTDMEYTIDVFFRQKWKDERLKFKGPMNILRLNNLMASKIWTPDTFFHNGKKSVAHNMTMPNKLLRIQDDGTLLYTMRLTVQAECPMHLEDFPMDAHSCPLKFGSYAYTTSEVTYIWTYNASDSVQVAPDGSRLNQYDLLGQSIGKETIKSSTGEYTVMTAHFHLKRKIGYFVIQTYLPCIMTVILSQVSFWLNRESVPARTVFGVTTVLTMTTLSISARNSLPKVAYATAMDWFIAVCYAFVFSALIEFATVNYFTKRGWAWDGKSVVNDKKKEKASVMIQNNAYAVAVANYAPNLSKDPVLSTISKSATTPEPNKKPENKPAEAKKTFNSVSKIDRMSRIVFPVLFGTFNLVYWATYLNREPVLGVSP

For `C[C@@]1(O)CC[C@H]2[C@H](CC[C@@H]3[C@@H]2CC[C@]2(C)[C@@H](C(=O)Cn4nccn4)CC[C@@H]32)C1`, the concentration at 0.5 h [1] was 773 ng/g, the concentration at 0.5 h [2] was 1690 ng/mL and the concentration at 0.5 h [3] was 703 ng/mL. For the same compound, the Activity (Mus musculus [4]) was 40%, the Activity (Mus musculus [5]) was 30% and the Activity (Mus musculus [6]) was 90%. For the same compound, the concentration at 0.5 h [7] was 87 ng/mL, the concentration at 0.5 h [8] was 1960 ng/g and the Activity (Mus musculus [9]) was 20%. For the same compound, the concentration at 0.5 h [10] was 87 ng/g.
`C[C@@]1(O)CC[C@@]2(C)[C@@H](CC[C@@H]3[C@@H]2CC[C@]2(C)[C@@H](c4cc(CO)on4)CC[C@@H]32)C1` gave an ED50 (Mus musculus [11]) of 6 mg/kg, a solubility [12] of 52 mM (≈ 20.2 mg/mL) and a selectivity ratio [13] of no less than 127. For the same compound, the selectivity ratio [14] was 6, the EC50 [15] was 1200 nM and the minimal effective dose (Mus musculus [16]) was no more than 0.3 mg/kg. The bioavailability [17] was 77% and the EC50 [18] was 200 nM.
